pKd: −log10 of the molar value. Active and inactive are the calls of the source. The calls are words filed in the database; no cut-off is given here.
How the values were obtained:
Galectin-8 = biological target: T1, Galectin-8 (Homo sapiens, UniProt O00214); experiment: Binding affinity to N-terminal domain of human galectin-8 (8-154 residues) by ITC assay
T1 sequence (O00214 whole entry): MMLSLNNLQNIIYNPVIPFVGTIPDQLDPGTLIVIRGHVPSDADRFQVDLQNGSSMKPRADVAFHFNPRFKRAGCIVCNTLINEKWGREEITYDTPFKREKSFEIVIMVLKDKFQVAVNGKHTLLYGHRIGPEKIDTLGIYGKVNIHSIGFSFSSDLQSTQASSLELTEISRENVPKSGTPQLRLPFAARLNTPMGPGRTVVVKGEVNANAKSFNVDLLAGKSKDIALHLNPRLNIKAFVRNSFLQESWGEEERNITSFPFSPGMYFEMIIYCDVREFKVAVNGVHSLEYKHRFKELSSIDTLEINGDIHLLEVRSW
In short: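 Untagged galectin-8N (residues 8-154) was expressed in bacteria (IPTG induction 4 h, room temperature) and purified on lactosyl-Sepharose at 4 °C. Protein and ligand were in 20 mM Tris pH 7.5, 100 mM NaCl, 4 mM BME, 5% DMSO and degassed. Ligand (0.5 or 1 mM) was titrated into 100 µM protein over 20-25 × 2.5 µl injections, 150 s apart, at 298 K. Blank-corrected data were fitted to an independent-site model for Kd.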

[1] = biological target: T2, Galectin-8 (Homo sapiens) (UniProt O00214); experiment: Antagonist activity at galectin-8 in human SUM159PT cells assessed as reduction in galectin-8-induced IL-8 mRNA expression at 1 uM incubated for 24 hrs by real-time PCR analysis; assay type: cell-based; conditions: filed as antagonist
T2 sequence (whole entry): T1 sequence (O00214 whole entry)
In short: (§1)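 SUM159 triple-negative breast cancer cells in RPMI/10% FBS at 37 °C, 5% CO2, seeded at 50000 cells/cm². Galectin-8 (50 nM) stimulated, with or without compound. Dose-response run at 1, 10, 100 and 500 µM.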

[2] = biological target: T2, Galectin-8 (Homo sapiens); experiment: Antagonist activity at galectin-8 in human SUM159PT cells assessed as reduction in galectin-8-induced IL-6 mRNA expression at 1 uM incubated for 24 hrs by real-time PCR analysis; assay type: cell-based; conditions: filed as antagonist; in short: as §1
[3] = biological target: T2, Galectin-8 (Homo sapiens); experiment: Antagonist activity at galectin-8 in human SUM159PT cells assessed as reduction in galectin-8-induced IL-1beta mRNA expression at 500 uM incubated for 24 hrs by real-time PCR analysis; assay type: cell-based
In short: (§2)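 SUM159 triple-negative breast cancer cells grown in RPMI with 10% FBS and penicillin/streptomycin at 37 °C, 5% CO2. Cells seeded at 50000 cells/cm², then incubated 24 h with compound at 500 µM, with or without 50 nM galectin-8. Means ± SEM from experiments done in duplicates.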

[4] = biological target: T2, Galectin-8 (Homo sapiens); experiment: Antagonist activity at galectin-8 in human SUM159PT cells assessed as reduction in galectin-8-induced IL-6 mRNA expression at 500 uM incubated for 24 hrs by real-time PCR analysis; assay type: cell-based; in short: as §2
[5] = biological target: T2, Galectin-8 (Homo sapiens); experiment: Potency index, ratio of Kd for lactose to Kd for test compound for binding affinity to N-terminal domain of human galectin-8 (8-154 residues) by ITC assay; conditions: filed as antagonist
[6] = biological target: T2, Galectin-8 (Homo sapiens); experiment: Antagonist activity at galectin-8 in human SUM159PT cells assessed as reduction in galectin-8-induced IL-8 mRNA expression at 500 uM incubated for 24 hrs by real-time PCR analysis; assay type: cell-based; in short: as §2

`CC(=O)N[C@H]1[C@H]([C@H](O)[C@H](O)CO)O[C@@](O[C@H]2[C@@H](O)[C@@H](CO)O[C@@H](O[C@H]3[C@H](O)[C@@H](O)[C@H](O)O[C@@H]3CO)[C@@H]2O)(C(=O)O)C[C@@H]1O` was tested, and the pKd (Galectin-8) was 5.64.

For `CO[C@@H]1O[C@H](CO)[C@H](O)[C@H](OC(=O)CC(=O)Oc2ccc(F)cc2)[C@H]1O`, the inhibition [1] was “Active”, the inhibition [2] was “Active” and the Antagonist activity ([3]; filed as antagonist) was “Active”. The inhibition ([4]; filed as antagonist) was “Active”, the Ratio [5] was 7 and the pKd (Galectin-8) was 5.24. The inhibition ([6]; filed as antagonist) was “Active”.

For `COc1cc(OC)cc(OC(=O)CC(=O)O[C@H]2[C@@H](O)[C@@H](CO)O[C@@H](OC)[C@@H]2O)c1`, the pKd (Galectin-8) was 4.96.

`COC(=O)CC(=O)O[C@H]1[C@@H](O)[C@@H](CO)O[C@@H](OC)[C@@H]1O` was tested, and the Antagonist activity [3] was “inactive”, the inhibition [4] was “inactive” and the pKd (Galectin-8) was 4.60. For the same compound, the inhibition [6] was “inactive”.

`CO[C@@H]1O[C@H](CO)[C@H](O)[C@H](OC(=O)CC(=O)Oc2ccccc2)[C@H]1O` showed a pKd (Galectin-8) of 4.89.

For `CO[C@@H]1O[C@H](CO)[C@H](O)[C@H](OC(=O)CC(=O)O)[C@H]1O`, the Antagonist activity [3] was “inactive”, the inhibition [4] was “inactive” and the pKd (Galectin-8) was 4.47. For the same compound, the inhibition [6] was “inactive”.

In the case of `CO[C@@H]1O[C@H](CO)[C@H](O)[C@H](OC(=O)CC(=O)OCc2ccccc2)[C@H]1O`, the inhibition [1] was “Active”, the inhibition [2] was “Active” and the Antagonist activity ([3]; filed as antagonist) was “Active”. The inhibition ([4]; filed as antagonist) was “Active”, the pKd (Galectin-8) was 5.04 and the inhibition ([6]; filed as antagonist) was “Active”.

`COc1ccc(OC(=O)CC(=O)O[C@H]2[C@@H](O)[C@@H](CO)O[C@@H](OC)[C@@H]2O)cc1` gave a pKd (Galectin-8) of 5.02.

Compound `CO[C@@H]1O[C@H](CO)[C@H](O)[C@H](OC(=O)CC(=O)Oc2ccc(Cl)cc2Cl)[C@H]1O` has a pKd (Galectin-8) of 4.92.

From ChEMBL document CHEMBL4665760, “Rational Design and Synthesis of Methyl-β-d-galactomalonyl Phenyl Esters as Potent Galectin-8N Antagonists” (J Med Chem, 2020)
